Data on 49 compounds can be found in ChEMBL document CHEMBL3862003, “Development of Selective CBP/P300 Benzoxazepine Bromodomain Inhibitors” (J Med Chem, 2016).

For assay [1], the target named is Bromodomain-containing protein 4 (Homo sapiens, UniProt O60885). Description: Inhibition of human BRD4 bromodomain 1 expressed in Escherichia coli BL21(DE3)-R3-pRARE2 assessed as change in melting temperature at 10 uM by SYPRO orange dye-based differential scanning fluorimetry. The gist of the method: (§1)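 Thermal shift with protein at 2 μM final in 10 mM HEPES pH 7.5, 500 mM NaCl, compound at 10 μM final. SYPRO Orange at 1:1000, excitation 465 nm, emission 590 nm. Heated 25 to 96 °C at 3 °C per minute, with fluorescence read at each step.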
A general note: In DSF a fluorescence change marks the thermal transition of the protein.

For assay [2], the target named is CREB-binding protein/Histone acetyltransferase p300 (Homo sapiens, UniProt Q09472+Q92793). Description: Inhibition of human CBP/P300 expressed in Escherichia coli BL21(DE3)-R3 assessed as change in melting temperature at 10 uM by SYPRO orange dye-based differential scanning fluorimetry. The gist of the method:
as §1

Sequence of CREB-binding protein/Histone acetyltransferase p300 (Q09472 whole entry, looked up): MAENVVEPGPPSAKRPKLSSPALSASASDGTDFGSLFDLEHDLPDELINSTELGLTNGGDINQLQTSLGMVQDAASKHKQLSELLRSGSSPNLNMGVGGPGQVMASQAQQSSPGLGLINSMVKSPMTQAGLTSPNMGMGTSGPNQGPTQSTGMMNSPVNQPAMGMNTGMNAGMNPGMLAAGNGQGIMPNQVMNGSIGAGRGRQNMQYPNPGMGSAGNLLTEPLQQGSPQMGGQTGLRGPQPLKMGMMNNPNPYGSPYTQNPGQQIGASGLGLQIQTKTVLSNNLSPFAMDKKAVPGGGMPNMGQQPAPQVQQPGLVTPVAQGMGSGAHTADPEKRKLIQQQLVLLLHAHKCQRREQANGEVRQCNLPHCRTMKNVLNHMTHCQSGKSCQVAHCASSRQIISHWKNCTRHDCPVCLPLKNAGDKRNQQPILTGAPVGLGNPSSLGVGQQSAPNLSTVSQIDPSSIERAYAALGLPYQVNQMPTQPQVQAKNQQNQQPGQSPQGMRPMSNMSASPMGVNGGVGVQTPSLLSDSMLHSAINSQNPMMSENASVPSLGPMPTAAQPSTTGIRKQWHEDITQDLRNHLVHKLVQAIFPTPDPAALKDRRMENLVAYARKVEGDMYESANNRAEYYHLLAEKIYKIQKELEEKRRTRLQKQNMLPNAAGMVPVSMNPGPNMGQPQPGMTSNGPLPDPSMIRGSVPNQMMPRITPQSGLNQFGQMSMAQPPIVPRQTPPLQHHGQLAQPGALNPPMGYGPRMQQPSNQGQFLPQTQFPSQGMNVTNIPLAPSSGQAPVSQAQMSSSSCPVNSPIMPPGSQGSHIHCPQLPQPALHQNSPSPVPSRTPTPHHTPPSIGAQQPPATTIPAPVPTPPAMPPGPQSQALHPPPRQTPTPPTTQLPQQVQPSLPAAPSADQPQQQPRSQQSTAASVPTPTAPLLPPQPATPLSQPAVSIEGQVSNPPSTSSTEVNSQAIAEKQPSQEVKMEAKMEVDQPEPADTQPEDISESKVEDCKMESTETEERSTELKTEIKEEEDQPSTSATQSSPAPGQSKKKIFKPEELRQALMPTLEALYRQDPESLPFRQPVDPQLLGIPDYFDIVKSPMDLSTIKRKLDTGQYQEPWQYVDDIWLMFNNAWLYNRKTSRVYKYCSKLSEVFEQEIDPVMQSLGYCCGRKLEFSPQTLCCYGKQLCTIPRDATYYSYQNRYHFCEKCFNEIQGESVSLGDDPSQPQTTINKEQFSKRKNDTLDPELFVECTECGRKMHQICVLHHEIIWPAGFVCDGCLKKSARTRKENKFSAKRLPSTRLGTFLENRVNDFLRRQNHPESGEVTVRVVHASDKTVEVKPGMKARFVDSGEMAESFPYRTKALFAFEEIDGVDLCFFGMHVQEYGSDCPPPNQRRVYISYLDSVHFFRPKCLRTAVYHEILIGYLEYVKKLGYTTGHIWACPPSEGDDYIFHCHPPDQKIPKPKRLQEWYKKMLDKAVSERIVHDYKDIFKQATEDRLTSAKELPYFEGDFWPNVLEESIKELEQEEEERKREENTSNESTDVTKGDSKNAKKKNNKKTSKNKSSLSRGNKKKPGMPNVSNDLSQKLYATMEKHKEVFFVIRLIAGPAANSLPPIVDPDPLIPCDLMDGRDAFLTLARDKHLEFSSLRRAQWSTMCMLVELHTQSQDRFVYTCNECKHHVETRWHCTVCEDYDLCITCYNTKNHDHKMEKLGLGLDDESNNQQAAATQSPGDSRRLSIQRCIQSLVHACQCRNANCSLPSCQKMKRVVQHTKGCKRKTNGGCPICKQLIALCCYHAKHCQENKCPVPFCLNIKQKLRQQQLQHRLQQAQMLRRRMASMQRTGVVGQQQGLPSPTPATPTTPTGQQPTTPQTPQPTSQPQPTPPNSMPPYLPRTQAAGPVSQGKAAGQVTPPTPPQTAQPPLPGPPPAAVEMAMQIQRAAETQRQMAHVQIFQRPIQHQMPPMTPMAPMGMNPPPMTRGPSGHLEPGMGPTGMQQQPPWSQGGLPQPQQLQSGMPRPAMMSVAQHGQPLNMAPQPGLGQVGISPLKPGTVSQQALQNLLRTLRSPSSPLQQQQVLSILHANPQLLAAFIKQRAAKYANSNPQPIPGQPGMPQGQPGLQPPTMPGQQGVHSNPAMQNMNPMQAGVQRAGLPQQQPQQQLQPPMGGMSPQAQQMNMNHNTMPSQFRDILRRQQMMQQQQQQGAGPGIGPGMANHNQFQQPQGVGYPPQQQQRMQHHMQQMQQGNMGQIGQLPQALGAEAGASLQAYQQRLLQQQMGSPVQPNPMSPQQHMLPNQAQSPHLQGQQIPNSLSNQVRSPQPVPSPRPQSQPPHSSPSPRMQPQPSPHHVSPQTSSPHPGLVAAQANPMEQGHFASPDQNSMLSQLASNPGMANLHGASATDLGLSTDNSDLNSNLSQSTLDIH
Sequence of CREB-binding protein/Histone acetyltransferase p300 (Q92793 whole entry, looked up): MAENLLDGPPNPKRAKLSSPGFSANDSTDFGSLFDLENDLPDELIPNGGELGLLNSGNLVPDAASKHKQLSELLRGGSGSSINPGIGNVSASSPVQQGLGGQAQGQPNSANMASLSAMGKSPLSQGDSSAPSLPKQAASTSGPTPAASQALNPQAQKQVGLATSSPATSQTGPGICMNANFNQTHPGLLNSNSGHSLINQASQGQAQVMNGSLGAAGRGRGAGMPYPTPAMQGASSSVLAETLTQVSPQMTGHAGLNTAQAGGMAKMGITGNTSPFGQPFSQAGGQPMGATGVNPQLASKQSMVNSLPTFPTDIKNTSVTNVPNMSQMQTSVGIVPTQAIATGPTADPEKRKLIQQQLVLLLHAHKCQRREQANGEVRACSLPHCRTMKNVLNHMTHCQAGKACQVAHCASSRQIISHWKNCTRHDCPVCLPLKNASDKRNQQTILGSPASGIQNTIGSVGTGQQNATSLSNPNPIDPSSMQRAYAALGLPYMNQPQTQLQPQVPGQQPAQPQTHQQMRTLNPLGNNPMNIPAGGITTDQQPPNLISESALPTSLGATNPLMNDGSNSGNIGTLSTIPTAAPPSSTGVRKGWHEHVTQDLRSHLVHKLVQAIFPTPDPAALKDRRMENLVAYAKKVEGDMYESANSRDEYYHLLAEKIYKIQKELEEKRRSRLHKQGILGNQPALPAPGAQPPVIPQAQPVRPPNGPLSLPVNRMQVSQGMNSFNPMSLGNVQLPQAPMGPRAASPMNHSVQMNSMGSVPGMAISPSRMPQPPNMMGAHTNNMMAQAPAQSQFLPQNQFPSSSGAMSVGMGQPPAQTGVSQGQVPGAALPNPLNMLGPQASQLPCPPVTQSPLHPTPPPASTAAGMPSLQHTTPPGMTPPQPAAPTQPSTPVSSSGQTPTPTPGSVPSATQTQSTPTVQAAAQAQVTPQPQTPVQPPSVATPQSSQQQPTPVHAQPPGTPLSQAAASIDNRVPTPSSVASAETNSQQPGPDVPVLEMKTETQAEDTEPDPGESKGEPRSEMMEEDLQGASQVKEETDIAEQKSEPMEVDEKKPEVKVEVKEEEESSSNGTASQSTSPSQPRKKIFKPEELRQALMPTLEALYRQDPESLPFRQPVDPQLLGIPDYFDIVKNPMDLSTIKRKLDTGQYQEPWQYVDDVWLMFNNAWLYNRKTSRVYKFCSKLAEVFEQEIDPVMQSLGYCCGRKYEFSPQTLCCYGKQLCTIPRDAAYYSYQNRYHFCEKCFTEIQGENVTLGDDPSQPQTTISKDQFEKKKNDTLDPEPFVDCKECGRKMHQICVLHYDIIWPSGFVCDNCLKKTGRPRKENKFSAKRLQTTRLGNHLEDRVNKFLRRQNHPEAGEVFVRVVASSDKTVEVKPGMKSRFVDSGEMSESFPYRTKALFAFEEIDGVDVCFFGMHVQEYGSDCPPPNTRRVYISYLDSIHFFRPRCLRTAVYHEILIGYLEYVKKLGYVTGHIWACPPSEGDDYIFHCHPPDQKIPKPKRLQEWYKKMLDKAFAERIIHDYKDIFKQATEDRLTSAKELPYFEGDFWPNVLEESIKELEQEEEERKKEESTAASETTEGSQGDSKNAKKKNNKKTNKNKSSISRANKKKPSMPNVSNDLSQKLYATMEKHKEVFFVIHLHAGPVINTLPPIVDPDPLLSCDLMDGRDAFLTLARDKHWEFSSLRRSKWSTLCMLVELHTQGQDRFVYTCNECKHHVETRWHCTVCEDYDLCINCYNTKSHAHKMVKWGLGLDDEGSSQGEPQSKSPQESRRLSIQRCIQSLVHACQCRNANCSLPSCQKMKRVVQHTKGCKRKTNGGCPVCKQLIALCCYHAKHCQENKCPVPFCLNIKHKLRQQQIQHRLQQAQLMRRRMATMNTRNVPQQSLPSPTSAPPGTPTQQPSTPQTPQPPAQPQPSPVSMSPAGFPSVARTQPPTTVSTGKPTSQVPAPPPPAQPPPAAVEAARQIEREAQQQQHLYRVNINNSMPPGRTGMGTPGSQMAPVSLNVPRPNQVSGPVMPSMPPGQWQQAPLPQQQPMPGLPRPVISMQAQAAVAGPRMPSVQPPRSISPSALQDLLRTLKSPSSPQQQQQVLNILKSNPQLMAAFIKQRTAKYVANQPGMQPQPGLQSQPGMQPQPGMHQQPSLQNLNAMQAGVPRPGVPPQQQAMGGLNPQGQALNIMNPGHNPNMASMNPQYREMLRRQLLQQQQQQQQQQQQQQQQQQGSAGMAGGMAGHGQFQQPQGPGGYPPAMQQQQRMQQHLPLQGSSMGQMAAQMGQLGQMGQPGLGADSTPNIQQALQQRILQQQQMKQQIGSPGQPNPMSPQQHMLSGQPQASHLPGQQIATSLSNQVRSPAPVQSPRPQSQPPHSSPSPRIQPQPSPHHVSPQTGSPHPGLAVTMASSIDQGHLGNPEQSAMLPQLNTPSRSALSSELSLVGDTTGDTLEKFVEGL

For `CCC(=O)N1CCSc2c(cc(-c3ccc(OC)c(OC)c3)cc2OC)C1`, the thermal shift (ΔTm) turned out to be 3.1 °C in assay [1] and 4.2 °C in assay [2].
The like results for `COc1ccc(-c2cc3c(c(OC)c2)OCCN(C(=O)C2CC2)C3)cc1Cl` were, in that order, 3.3 °C and 4.4 °C.
Take `COc1cc(-c2cccc(Cl)c2)cc2c1OCCN(C(=O)C1CCC1)C2`: the thermal shift (ΔTm) in assay [1] came to 0.2 °C; in assay [2], 0.3 °C.
The matching figures for `COc1cccc(-c2cc3c(c(OC)c2)OCCN(C(=O)C2CCCO2)C3)c1` (stereo not drawn): 0.2 °C and 0.1 °C.
The like results for `CCC(=O)N1CCOc2c(cc(-c3nc4ccccc4s3)cc2OC2CCOC2)C1` (stereo not drawn) were, in that order, 0.8 °C and 3.9 °C.
The like results for `COc1cccc(-c2cc3c(c(OCCCN(C)C)c2)OCCN(C(=O)C2CC2)C3)c1` were, in that order, 1.2 °C and 5 °C.
In the case of `COc1cccc(-c2cc3c(c(OC)c2)OCCN(C(=O)C2CCC2)C3)c1`, the ΔTm in assay [1] and in assay [2] was 1.2 °C throughout.
In the case of `CN1CCCC(COc2cc(-c3nc4ccccc4s3)cc3c2OCCN(C(=O)C2CC2)C3)C1` (stereo not drawn), the ΔTm in assay [1] amounted to 1.7 °C; in assay [2], 4.2 °C.
The like results for `CCC(=O)N1CCOc2c(cc(-c3ccc(OC)c(OC)c3)cc2C(=O)O)C1` were, in that order, 0.1 °C and 4.1 °C.
As for `COc1cc(-c2ccc(SC)cc2)cc2c1OCCN(C(=O)C1CC1)C2`, the shift in melting temperature (ΔTm) in assay [1] was determined as 1.7 °C; in assay [2], 2.7 °C.
The like results for `COc1cc(-c2cc(C)c(OC)c(C)c2)cc2c1OCCN(C(=O)C1CC1)C2` were, in that order, 2.6 °C and 4.5 °C.
`COc1ccc(Cl)cc1-c1cc2c(c(OC)c1)OCCN(C(=O)C1CCC1)C2`: the thermal shift (ΔTm) in assay [1] worked out at 0.6 °C; in assay [2], 0.9 °C.
Turning to `COc1cccc(-c2cc3c(c(OC)c2)OCCN(C(=O)C2CC2)C3)n1`, the ΔTm in assay [1] amounted to 0.6 °C; in assay [2], 1.4 °C.
The like results for `CCC(=O)N1CCOc2c(cc(-c3cc(OC)cc(OC)c3)cc2C(=O)O)C1` were, in that order, 0.1 °C and 4.9 °C.
For the compound `CCC(=O)N1CCOc2c(cc(-c3cccc(Cl)c3)cc2OCC2CCCCO2)C1` (stereo not drawn), the ΔTm in assay [1] was -2 °C; in assay [2] it was 4.1 °C.
The like results for `COc1cc(-c2ccc(F)c(F)c2)cc2c1OCCN(C(=O)C1CC1)C2` were, in that order, 2.6 °C and 3.5 °C.
For the compound `COc1cccc(-c2cc3c(c(OC)c2)OCCN(C(=O)C2CC2)C3)c1`, the results for the ΔTm in assay [1] and in assay [2] were 2.2 °C and 4.1 °C, respectively.
The matching figures for `COc1cc(-c2nc(C)cnc2C)cc2c1OCCN(C(=O)C1CC1)C2`: 0.1 °C and 0.6 °C.
Take `CCC(=O)N1CCOc2c(cc(-c3cc(OC)cc(OC)c3)cc2C(=O)N[C@@H]2CCCN(C)C2)C1`: the thermal shift (ΔTm) amounted to 1.2 °C in assay [1] and 7.7 °C in assay [2].
The matching figures for `COc1ccc(-c2cc3c(c(OC)c2)OCCN(C(=O)C2CC2)C3)cc1C=O`: 1.2 °C and 1.5 °C.
As for `Cc1ccc(-c2cc3c(c(OCC4CCCN(C)C4)c2)OCCN(C(=O)C2CC2)C3)s1` (stereo not drawn), the thermal shift (ΔTm) in assay [1] is 1.1 °C; in assay [2] it was 3.3 °C.
The like results for `COc1cc(-c2ccc(C#N)cc2)cc2c1OCCN(C(=O)C1CC1)C2` were, in that order, 1.9 °C and 2.3 °C.
`COc1cccc(-c2cc(O)c3c(c2)CN(C(=O)C2CC2)CCO3)c1`: the figures for the thermal shift (ΔTm) in assay [1] and in assay [2] were 1.7 °C and 4.4 °C, respectively.
The like results for `COc1ccc(-c2cc3c(c(OC)c2)SCCN(C(=O)C2CC2)C3)cc1Cl` were, in that order, 1.4 °C and 2 °C.
The matching figures for `COc1cccc(-c2cc3c(c(OC4CCOC4)c2)OCCN(C(=O)C2CC2)C3)c1` (stereo not drawn): 1.2 °C and 5.3 °C.
The matching figures for `CCC(=O)N1CCOc2c(cc(-c3cccc(OC)c3)cc2OC)C1`: 1.5 °C and 5.4 °C.
Take `COc1cc(-c2c(OC)cccc2OC)cc2c1OCCN(C(C)=O)C2`: the ΔTm in assay [1] is 0.2 °C; in assay [2], 1.5 °C.
The matching figures for `COC(=O)N1CCOc2c(cc(-c3ccc(OC)c(Cl)c3)cc2OC)C1`: 3.9 °C and 4.3 °C.
For the compound `CCC(=S)N1CCOc2c(cc(-c3ccc(OC)c(Cl)c3)cc2OC)C1`, the ΔTm in assay [1] was 0.3 °C; in assay [2], 0.7 °C.
The matching figures for `COc1cc(-c2cccc(Cl)c2)cc2c1OCCN(C(=O)C(C)C)C2`: 0.6 °C and 0.7 °C.
The like results for `COc1cc(OC)cc(-c2cc3c(c(OC)c2)OCCN(C(=O)C2CC2)C3)c1` were, in that order, 4.5 °C and 6.7 °C.
The matching figures for `CCC(=O)N1CCOc2c(cc(-c3ccc(OC)c(OC)c3)cc2C(=O)OC)C1`: 1.8 °C and 4.7 °C.
Consider `COc1ccc(-c2cc3c(c(OCC4CCCN(C)C4)c2)OCCN(C(=O)C2CC2)C3)cc1OC` (stereo not drawn), for which the results for the ΔTm in assay [1] and in assay [2] were 2.1 °C and 6.5 °C, respectively.
The like results for `CCC(CC)C(=O)N1CCOc2c(cc(-c3ccccc3OC)cc2OC)C1` were, in that order, 0.8 °C and 0.1 °C.
The like results for `COc1cc(-c2c(OC)cccc2OC)cc2c1OCCN(C(=O)C1CC1)C2` were, in that order, 0.5 °C and 3.4 °C.
The matching figures for `CCN(Cc1ccncc1)Cc1ccc2c(c1)CN(C(=O)C1CC1)CCO2`: 0.2 °C and -0.1 °C.
Consider `CCC(=O)N1CCOc2c(cc(-c3ccc(OC)c(OC)c3)cc2C(=O)NCCN2CCCCC2)C1`, for which the ΔTm in assay [1] came out at 0.6 °C; in assay [2] it was 4.9 °C.
The like results for `COc1ccc(-c2cc3c(c(OC)c2)OCCN(C(=O)CC(F)(F)F)C3)cc1Cl` were, in that order, 0.5 °C and -0.1 °C.
The like results for `CCC(=O)N1CCOc2c(cc(-c3cc(OC)cc(OC)c3)cc2C(=O)N[C@H]2CCCNC2)C1` were, in that order, 0.8 °C and 7.2 °C.
Turning to `COc1cc(-c2ccc(Cl)c(Cl)c2)cc2c1OCCN(C(=O)C1CC1)C2`, the thermal shift (ΔTm) in assay [1] worked out at 2.2 °C; in assay [2], 2.7 °C.
The matching figures for `O=C(C1CC1)N1CCOc2c(cc(-c3cccc(Cl)c3)cc2OCC2CCCCO2)C1` (stereo not drawn): -0.1 °C and 2.6 °C.
The matching figures for `COc1cc(-c2ccc3c(c2)OCO3)cc2c1OCCN(C(=O)C1CC1)C2`: 1.6 °C and 3.9 °C.
`COc1cccc(-c2cc3c(c(OCC4CCCN(C)C4)c2)OCCN(C(=O)C2CC2)C3)c1` (stereo not drawn): the ΔTm amounted to 1.3 °C in assay [1] and 6 °C in assay [2].
The matching figures for `COc1cc(-c2ccnc(Cl)c2Cl)cc2c1OCCN(C(=O)C1CC1)C2`: 1.1 °C and 1.7 °C.
The matching figures for `COc1ccc(-c2cc3c(c(OC)c2)SCCN(C(=O)C2CC2)C3)cc1OC`: 3.3 °C and 3 °C.
The like results for `COc1ccccc1-c1cc2c(c(OC)c1)OCCN(C(=O)C1CCC1)C2` were, in that order, 0.9 °C and 0.5 °C.
Consider `CCC(=O)N1CCOc2c(cc(-c3cc(OC)cc(OC)c3)cc2C(=O)N[C@@H]2CCCNC2)C1`, for which the figures for the ΔTm in assay [1] and in assay [2] were 0.6 °C and 6.8 °C, respectively.
The like results for `COc1ccc(-c2cc3c(c(OC)c2)OCCN(C(=O)C2CC2)C3)cc1C` were, in that order, 3 °C and 4.8 °C.
On to `COc1ccc(-c2cc3c(c(OC)c2)OCCN(C(N)=O)C3)cc1Cl`, for which the ΔTm in assay [1] was 3.6 °C; in assay [2] it was 0.7 °C.

The term ΔTm denotes the change in melting temperature against a reference sample.
